# STAT3 blocker = reduces IL-6 driven STAT3 reporter signal; U3A cells, IL-6 STAT3-luciferase reporter, luminescence; host cell line lacks STAT1; inhibition, % at 5.5 µM; 0.89% of 190,000 active; AID 862;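 active = inhibition above the mean inhibition across all screened compounds plus 3 SD, cut at about 44% in these data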;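 note: 0% = DMSO only wells and 100% = 100 µM nifuroxazide control wells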
# NF-kB neuron act = NF-kB expression increase, human neuronal cells | 1.6% of 190,000 active | NF-kB reporter expression; stronger effect = higher value | fold change at 12.5 µM; in the data active = fold change above about 3.3
# STAT1 blocker = STAT1 signaling inhibition | NIH 3T3 STAT1-luciferase reporter, IFN-gamma, luminescence | AID 920 | inhibition, % at 5.5 µM | 0.35% of 200,000 active;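 active = inhibition above a set limit, the mean inhibition across all tested compounds plus 3 SD, cut at about 34% in these data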;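 note: 0% = IFN-gamma with DMSO and 100% = IFN-gamma with 300 µM nifuroxazide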
# STAT1 activator = activators of IFN-gamma induced STAT1 signaling; NIH 3T3 STAT1-luciferase reporter, luminescence; 100% = IFN-gamma alone, no compound; activation (% of control), % at 5.5 µM; 2.6% of 200,000 active;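 active = activation above the screen-wide mean activation plus 3 SD, cut at about 130% in these data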;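 note: raw ratio to IFN-gamma control signal so 100% means no change and 0% no light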
# APP 5'UTR act = activates APP 5'UTR luciferase reporter; SH-SY5Y APP 5'UTR luciferase reporter, luminescence; zero percent = DMSO vehicle wells; activation, % at 2 µM; 1% of 190,000 active;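 active = activation above a set limit, based on mean plus 3 SD of controls, cut at about 140% in these data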
# STAT3 act = increases IL-6 driven STAT3 reporter signal | U3A cells, IL-6 STAT3-luciferase reporter, luminescence; 100% = signal with IL-6 EC80 alone | activation (% of control), % at 5.6 µM | 0.91% of 190,000 active | AID 871;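 active = activation above the screen-wide mean of compound activation plus 3 SD, cut at about 130% in these data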;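 note: 0% = background luminescence of wells with medium and substrate only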
#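 Material: STAT1-lacking human U3A cells, STAT3 luciferase reporter | Benchmarks: IL-6-only wells as 100% reference | Probe or stimulus: IL-6 (33 ng/mL) | Timing: Compound 1 h, then IL-6 6 h at 37 °C | Detection: Luminescence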
# * hit, by the source's call; · = no result given. Shown are actives, neighbours in structure and some others; about 4.9% of the full set was active somewhere.
SMILES,STAT3 blocker,NF-kB neuron act,STAT1 blocker,STAT1 activator,APP 5'UTR act,STAT3 act
Cc1nc(-c2ccccc2)nc(Cl)c1Cl,2,1.1,9,91,8,100
Cc1cc2ncn(CC3CC3(Cl)Cl)c2cc1C (stereo not given),-2,0.98,6,94,6,102
O=C(Nc1ccc2c(c1)OCCO2)c1c(F)cccc1F,7,4*,-24,123,112,96
Cc1ccc2nc(-c3ccc(NC(=O)Cc4cccs4)cc3)[nH]c2c1,21,2.2,-50,145*,109,87
Fc1ccc(-c2nnc(-c3ccc(Cl)cc3)o2)cc1,23,4.2*,-38,135*,37,82
O=[N+]([O-])c1ccccc1CSc1nc2ccccc2o1,-21,2.4,-43,140*,65,115
COc1ccc(C(=O)/C=C/Nc2ccc(NC(C)=O)cc2)cc1OC,19,0.99,-12,111,-9,89
Cc1ccc(-c2cn3c(n2)CCCC3)cc1,8,1.4,4,98,22,97
CCOc1c2ccc(C(=O)NCCc3ccc(C)cc3)cc2nn1CC,2,1.1,0,100,21,105
COC(=O)CCC(=O)COc1ccc(OC)cc1C#N,-12,1.6,-33,130*,47,113
c1ccc(-n2cnnc2SCc2cn3ccsc3n2)cc1,15,0.94,13,88,3,89
Cc1ccc(S(=O)(=O)/N=C2/C=C(Sc3ncn[nH]3)C(=O)c3ccccc32)c(C)c1,-55,0.4,4,96,-65,142*
C/C(=N\Nc1cccc2cccnc12)c1ccccn1,68*,0.97,41*,61,272*,48
Clc1ccc(/C(Cc2nc3ccccc3[nH]2)=N\Nc2ccccc2)cc1,6,2.6,-43,136*,78,100
Cc1ccc(-c2cc3ncc(C#N)c(N)n3n2)cc1,16,1,-37,130*,76,91
Cc1ccc2nc(SC(C)C(=O)N3CCOCC3)[nH]c2c1 (stereo not given),-12,2.2,-52,146*,56,115
Cc1cccc(/C=C/c2nc3ccccc3c(=O)[nH]2)c1,39,6.3*,-21,121,92,68
O=C(COC(=O)CNS(=O)(=O)c1cccc(Br)c1)NC(=O)Nc1ccc2c(c1)OCCO2,0,1.3,-8,107,-5,108
N=C1C(c2ccccc2)=C(O)CN1CCO,6,0.87,-10,107,5,100
COc1ccc(OC)c(NC(=O)CN(C)S(=O)(=O)c2ccc(Cl)cc2)c1,13,0.92,-1,100,-1,95
Clc1cc(Br)ccc1OCCN1CCOCC1,4,1.3,-10,109,9,98
Cc1ccc(NC(=O)Cn2nnc3ccccc3c2=O)cc1C,-7,1.1,-4,104,21,107
COc1cc(CN(C(=S)NCC(=O)NC2CCCC2)C2CCCC2)cc(OC)c1OC,0,1,1,99,4,103
CCCC(=O)N1CCN(c2ccc(NC(=O)c3ccc(Br)o3)cc2)CC1,13,0.8,-5,104,7,92
Cc1ccc2nc(SCc3cn4cccnc4n3)[nH]c2c1,16,1.4,-2,102,11,86
SMILES,STAT3 blocker,NF-kB neuron act,STAT1 blocker,STAT1 activator,APP 5'UTR act,STAT3 act
CCOc1ccc2oc(C(=O)OCC(=O)NC3CC3)c(C)c2c1,4,1.3,-9,106,40,100
O=[N+]([O-])c1ccc2c(c1)ncn2-c1ccccc1,20,1.2,-25,122,5,87
Oc1ccc(/C=N/NC(=S)Nc2cccnc2)cc1O,6,1.4,-4,104,15,94
O=C(Nc1ccccc1F)c1ccc([N+](=O)[O-])s1,5,3.5*,2,98,13,97
Cn1c(-c2ccc(Br)o2)nc2ccccc21,11,4.5*,-44,140*,135,92
Cn1cnnc1SCC(=O)Nc1ccc2nc(SCc3ccccc3F)sc2c1,-16,2.9,-52,146*,72,114
O=C(Nc1cccnc1)/C(N=Nc1cccnc1)=C(\O)c1ccccc1,0,0.33,10,91,-8,96
Cc1cc(C(=O)NNC(=S)NCc2ccco2)nn1C,7,1.2,1,98,15,95
O=C(CSc1ccc(C(F)(F)F)cc1[N+](=O)[O-])Nc1ccc2ccccc2c1,2,1.3,1,99,-1,101
COCCn1c(C)cc(C(=O)COC(=O)c2ccc(Br)o2)c1C,-2,1.1,-7,106,268*,105
O=C(NC(c1ccc(Cl)cc1)c1c(O)ccc2ccccc12)c1ccccc1 (stereo not given),-12,1.1,0,100,-8,108
CCCCCCC(=O)NNC(=O)CC(=O)Nc1ccccc1C(=O)O,-4,1.1,5,96,14,106
N/C(=N\OCc1ccc([N+](=O)[O-])cc1)c1ccccn1,110*,1.6,90*,16,34,12
Cc1c(C(=O)N2CCOCC2)sc2nc(-c3ccccc3)cn12,8,2,-37,134*,61,98
COc1ccc(CNC(=O)CCN2C(=S)NC(C)(C)CC2C)cc1 (stereo not given),1,1.1,-4,102,-4,106
Cc1nn(-c2cccc(Cl)c2)c2nc(-c3ccncc3)cc(C(=O)N3CCOCC3)c12,4,0.67,-7,106,-11,102
O=C(CSCc1ccco1)c1cccs1,2,1.9,-27,124,170*,104
CCOC(=O)N1CCN(Cc2ccc(O)c3ncccc23)CC1,11,4.8*,1,98,-11,94
Nc1cccc(-c2nc3cc(S(=O)(=O)c4ccc5oc(-c6cccc(N)c6)nc5c4)ccc3o2)c1,10,1,-6,106,-17,93
CN(C)c1ccc(/C=C(/C#N)C(=O)NCc2ccccc2)o1,-4,1.5,-32,129*,38,107
Cc1cccc(-c2c(O)cc(=O)[nH]c2Cl)c1,3,5.9*,0,99,11,101
CCOC(=O)/C(=N/Nc1ccc(OC)cc1)Sc1nnc(CCc2ccccc2)n1-c1ccccc1,-6,1.2,-5,105,-20,105
Fc1ccc(-c2ccc(Nc3cccc(F)c3)nn2)cc1,17,1.7,-50,144*,56,91
